# This is a sample that favours compounds with a hit; in the whole collection about 3.3% have one here.
# Statin myotox sup = suppression of simvastatin myotoxicity; rescue of ATP level, % at 7.49 µM; actives 0.78% (n = 330,000); C2C12 myotubes + simvastatin, ATP luminescence, 48 h; scaled: DMSO 0, geranylgeraniol control 100;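 active = mean ATP rescue above about 67%, or every replicate alone reaching that limit, limit read from the data, passing the limit was not always enough; inconclusive = no clear call, values can overlap the other calls; inactive = mean under the limit and some replicate under it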;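 also: myotubes were challenged with 10 µM simvastatin during compound exposure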
# E-sel inducer = E-selectin induction on HUVECs. activation, % at 7.58 µM. AID 686992. actives 0.37% (n = 260,000). HUVEC E-selectin immunofluorescence imaging; normalized: neutral wells 0, TNF-alpha wells 100. P16581;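 active = mean E-selectin-positive cell signal at least 10% of the positive control, reached in at least 60% of replicates, without over 20% cell loss; inconclusive = no rule given, readout overlaps actives, possibly toxicity-flagged; inactive = the rest, including those meeting only one limit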
# Target sequence (P16581 whole entry, looked up): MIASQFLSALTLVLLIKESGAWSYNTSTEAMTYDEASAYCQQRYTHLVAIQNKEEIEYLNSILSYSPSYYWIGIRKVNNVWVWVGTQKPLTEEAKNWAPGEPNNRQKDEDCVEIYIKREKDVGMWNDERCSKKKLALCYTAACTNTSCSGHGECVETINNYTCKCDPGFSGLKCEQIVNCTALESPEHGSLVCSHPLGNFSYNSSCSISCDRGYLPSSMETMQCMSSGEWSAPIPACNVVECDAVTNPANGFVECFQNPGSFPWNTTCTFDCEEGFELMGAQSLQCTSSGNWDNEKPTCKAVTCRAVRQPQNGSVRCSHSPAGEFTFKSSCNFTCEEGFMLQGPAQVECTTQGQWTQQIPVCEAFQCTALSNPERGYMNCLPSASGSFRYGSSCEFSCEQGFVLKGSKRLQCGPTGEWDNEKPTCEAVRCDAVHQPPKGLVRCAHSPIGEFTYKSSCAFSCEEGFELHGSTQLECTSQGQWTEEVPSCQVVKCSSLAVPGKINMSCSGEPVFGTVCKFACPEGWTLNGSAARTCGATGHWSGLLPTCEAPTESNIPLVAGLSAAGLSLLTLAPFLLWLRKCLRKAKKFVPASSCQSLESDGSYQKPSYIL
#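 Test system: HUVEC | Signal: Immunofluorescence imaging | Read-out: Percent E-selectin-positive cells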
# FGF22 binding = binders of recombinant human FGF22 by thermal shift. Q9HCT0. activity (Tm shift, normalised), % at 9.99 µM. SYPRO orange fluorescence; percent of sucrose octasulfate shift, DMSO zero. actives 1.5% (n = 340,000);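 active = mean Tm shift, scaled 0 neutral to 100 positive control, at about 1.3% or above, every replicate too, limit read from the data; inconclusive = no clear call, values can overlap the other calls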
# XiGFP reactiv = X-chromosome reactivation activator | XiGFP mouse fibroblasts, % GFP-positive cells imaging, 3 d; cells co-treated with 5-aza-dC sensitizer; scaled so ellipticine positive control = 100% | activation, % at 7.58 µM | actives 0.055% (n = 360,000) | AID 743238;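 active = mean normalized replicate activation at least 10% and every replicate at or above 10%; inconclusive = only one of the two criteria met; inactive = mean below 10% and not all replicates reach 10%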;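 also: 0% = median of on-plate neutral control wells and 100% = ellipticine 6 µM median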
#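 Material: SV40-immortalized XiGFP fibroblast cells, line 68-5-11 | Buffer or medium: DMEM containing 5-aza-dC | Dosing: One concentration, pinned | Times: 3 d treatment, 15 min room-temperature fixation | Controls: Ellipticine 6 µM positive control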
# PglD inh = PglD (C. jejuni) enzyme inhibition | purified PglD enzyme, DTNB colorimetric CoA detection | actives 0.098% (n = 360,000) | inhibition, % at 12.5 µM | AID 602405; in the data active = inhibition above about 16%, passing the limit was not always enough; inconclusive = no clear call, values can overlap the other calls
# DENV2 CPE = DENV2-induced cell death inhibition. DENV2-infected cells, cytopathic effect rescue, plate reader. CPE inhibition, % at 9.99 µM. actives 1.7% (n = 350,000); in the data active = CPE inhibition above about 20%, passing the limit was not always enough; inconclusive = no clear call, values can overlap the other calls; tested in BHK-21 cells;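 also: 0% = median of neutral control wells and 100% = median of positive control wells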
# Active calls of the source: *; u = inconclusive; x = no result given; ! = a repeat was not active.
SMILES,Statin myotox sup,E-sel inducer,FGF22 binding,XiGFP reactiv,PglD inh,DENV2 CPE
Cc1ccc(C(=O)NCC(=O)N2CCCN(S(=O)(=O)c3ccc(C)cc3)CC2)cc1,x,x,0,0,x,3
Cc1noc(C)c1NC(=O)N(C)C[C@H]1Oc2ccc(N(C)C)cc2C(=O)N([C@@H](C)CO)C[C@H]1C,-12,-13,0,0,3,21*
O=C(c1ccccc1)N1CC[C@@H]2[C@H]1c1cc(C#CC3CCCCC3)ccc1N[C@@H]2CO,x,x,x,0,x,52*
OC[C@@H]1Nc2ccc(-c3ccccc3)cc2[C@H]2[C@@H]1CCN2Cc1ccc(F)cc1,-6,1,1,0,2,49*
CN(C)CC(=O)N1[C@@H]2c3cccc(=O)n3C[C@@H]2[C@@H](CO)[C@@H]1C(=O)NCc1ccccc1F,x,0,x,0,x,20
CC(C)(C)c1ccc(-n2ncc3c2CCCC3NC(=O)CN2CCCCC2=O)cc1 (stereo not given),-22,0,0,0,-4,-2
CO[C@@H]1CN(C)C(=O)c2cc(NS(=O)(=O)c3ccc(Cl)cc3)ccc2OC[C@@H](C)N(C(=O)NC(C)C)C[C@@H]1C,11,0,x,0,x,x
CN(c1ccc(OCC(=O)NCc2cccnc2)cc1)S(=O)(=O)c1ccc(Cl)cc1,x,1,43*,0,x,4
COc1ccc2[nH]c(=O)c(CN(CC3CCCO3)C(=S)Nc3ccc(C)cc3)cc2c1 (stereo not given),x,x,43*,0,x,19
CO[C@@H]1CN(C)C(=O)c2ccc(NC(=O)C3CC3)cc2OC[C@@H](C)N(CCc2ccccc2)C[C@@H]1C,-2,0,-1,0,-1,9
C[C@@H]1CCCCO[C@@H](CN(C)Cc2ccccc2)[C@H](C)CN([C@H](C)CO)C(=O)c2cc(NC(=O)CCC(F)(F)F)ccc2O1,11,0,0,0,-2,u
O=C(Nc1ccsc1C(=O)O)c1cccc(Oc2ccccc2)c1,0,0,0,0,4,-1
CC(C)NC(=O)Nc1cccc2c1O[C@@H](CN(C)Cc1ccccc1)[C@@H](C)CN([C@@H](C)CO)C2=O,2,0,0,-1,-1,1
CC(=O)OCC1=C(C(=O)O)N2C(=O)C(NC(=O)Cn3nc(C(F)F)c(Cl)c3C)C2SC1 (stereo not given),4,x,43*,0,-4,2
COc1ccc(Cl)cc1C(=O)NNC(=O)CSc1nncn1C,-10,0,43*,0,2,-3
C[C@H]1CN([C@@H](C)CO)C(=O)Cc2cc(NS(=O)(=O)c3ccc(F)cc3)ccc2O[C@@H]1CN(C)C(=O)NC1CCCCC1,13,0,0,0,-11,5
CCCC#Cc1ccc([C@@H]2[C@@H](CO)N3C(=O)CN(C(=O)c4cccc(F)c4)C[C@@H]23)cc1,x,x,x,0,x,x
O=S(=O)(c1ccc(F)cc1)N1CC[C@@H]2[C@H](CO)Nc3ccc(Br)cc3[C@@H]21,9,0,0,0,-1,x
CCOC(=O)c1ccc(NC(=O)c2c(NC(=O)CCC(=O)O)sc3c2CCCCC3)cc1,x,x,44*,0,x,7
COc1ccc2ccccc2c1/C=N/NC(=O)c1ccccc1F,-8,x,0,0,-5,44*
COc1cc(C2NCCc3c2[nH]c2ccccc32)ccc1OC(C)C (stereo not given),x,6,44*,0,-7,2
CCCC(=O)N1CC2(CN(C(C)=O)C2)c2c(n(C)c3cc(OC)ccc23)[C@@H]1CO,x,x,x,0,x,x
CC(C)NC(=O)Nc1ccc2c(c1)C(=O)N([C@H](C)CO)C[C@@H](C)[C@H](CN(C)Cc1ccncc1)OCCCC[C@@H](C)O2,x,0,0,0,4,4
C[C@H](CO)N1C[C@H](C)[C@H](CN(C)C(=O)Nc2cccc3ccccc23)Oc2ccc(NC(=O)C3CCCCC3)cc2CC1=O,-10,0,0,-1,-2,13
COc1ccc2sc(-c3ccc(N(C)C)cc3)c(C#CCCO)c2c1,3,1,0,0,5,26*
SMILES,Statin myotox sup,E-sel inducer,FGF22 binding,XiGFP reactiv,PglD inh,DENV2 CPE
C[C@@H]1CCCCO[C@@H](CN(C)Cc2ccc(C(F)(F)F)cc2)[C@H](C)CN([C@H](C)CO)C(=O)c2cc(N(C)C)ccc2O1,x,0,0,0,2,-18
COc1ccc2c3c(n(C)c2c1)[C@@H](CO)N(S(=O)(=O)c1ccc(C)cc1)CC31CCN(S(=O)(=O)c2ccc(C)cc2)CC1,x,0,0,0,x,-2
O=C(CNC(=O)c1cccc(Br)c1)N/N=C/c1cn[nH]c1-c1ccccc1,x,x,0,0,x,-2
Cc1cc(N2CCN(c3cccc(C)c3C)CC2)nc(-c2ccccc2)n1,117*,x,x,x,x,x
C[C@@H]1CCCCO[C@@H](CN(C)Cc2ccncc2)[C@H](C)CN([C@@H](C)CO)C(=O)c2cc(NC(=O)C3CCCCC3)ccc2O1,2,0,0,0,-5,-3
CO[C@H]1CN(C)C(=O)c2cc(NC(C)=O)ccc2OC[C@H](C)N(Cc2ccncc2)C[C@@H]1C,-1,0,0,0,1,0
S=C(NN=C(C1CC1)C1CC1)Nc1ccccc1,142*,x,x,x,-4,x
O=C(C[C@@H]1C[C@@H]2c3cc(NS(=O)(=O)c4ccccc4)ccc3O[C@@H]2[C@H](CO)O1)NC1CCCC1,0,0,0,0,-3,-4
Cc1cc(NC(=O)c2ccc(Cl)c(S(=O)(=O)N3CCOCC3)c2)no1,128*,x,0,0,2,0
COc1ccc(CN(C)C[C@H]2OCCCC[C@H](C)Oc3ccc(NC(=O)CCC(F)(F)F)cc3C(=O)N([C@@H](C)CO)C[C@@H]2C)cc1,7,x,0,0,2,44*!
CC(C)CC#Cc1ccc([C@@H]2[C@@H](CO)N3CCCCN(S(=O)(=O)Cc4ccccc4)C[C@@H]23)cc1,x,-1,-1,0,2,22*
CC(C)NC(=O)Nc1ccc2c(c1)C(=O)N([C@H](C)CO)C[C@H](C)[C@@H](CN(C)S(C)(=O)=O)OCCCC[C@H](C)O2,x,x,0,0,2,-2
Fc1ccc(CNC2CCN(Cc3ccccc3)CC2)cc1,5,x,0,0,-4,35*
O=C(CC1C(=O)OCN1C(=O)OCc1ccccc1)OCC(=O)c1ccccc1 (stereo not given),103*,x,x,x,4,x
C[C@H](CO)N1C[C@H](C)[C@@H](CN(C)CC2CCCCC2)Oc2ccc(NS(=O)(=O)c3cn(C)cn3)cc2C1=O,-10,x,0,1,10,4
CN(C)CC(=O)N1[C@@H](C#N)[C@@H](c2ccc(C#CC3CCCC3)cc2)[C@@H]1CO,-24,0,0,0,2,39*
